Assay results taken from ChEMBL document CHEMBL3120083, “Discovery of N-[4-[6-tert-butyl-5-methoxy-8-(6-methoxy-2-oxo-1H-pyridin-3-yl)-3-quinolyl]phenyl]methanesulfonamide (RG7109), a potent inhibitor of the hepatitis C virus NS5B polymerase” (J Med Chem, 2014).
Values after ≈ are worked out from the molar mass of the structure shown.

Legend:
[1] = system: Hepatitis C virus; assay: Antiviral activity against Hepatitis C virus genotype 1b Con1 infected in human 2209-23 cells after 72 hrs by luciferase reporter gene assay in presence of 40% human serum; format: functional, organism-based, Hepacivirus hominis; settings: isolate Con1, 2209-23, 72 h
[2] = Cmax in Wistar/Han rat at 30 mg/kg, po of compound as aqueous suspension; format: ADME, organism-based; set-up: dose 30 mg/kg, route oral; settings: in vivo
[3] = system: Hepatitis C virus; assay: Antiviral activity against Hepatitis C virus genotype 1b clinical isolate RO-8 expressing NS5B assessed as inhibition of viral replication after 4 days by luciferase reporter gene assay; format: functional, organism-based, Hepacivirus hominis; settings: genotype 1b clinical isolate RO-8, 96 h
[4] = system: Hepatitis C virus; assay: Antiviral activity against Hepatitis C virus genotype 1a H77 infected in human 2209-23 cells after 72 hrs by luciferase reporter gene assay in presence of 40% human serum; format: functional, organism-based, Hepacivirus hominis; settings: genotype 1a H77, 2209-23, 72 h
[5] = system: Hepatitis C virus; assay: Ratio of EC50 for Hepatitis C virus genotype 1a H77 in presence of human serum to EC50 for Hepatitis C virus genotype 1a H77; format: functional, Hepacivirus hominis
[6] = system: Hepatitis C virus; assay: Antiviral activity against Hepatitis C virus genotype 1a clinical isolate RO-24 expressing NS5B assessed as inhibition of viral replication after 4 days by luciferase reporter gene assay; format: functional, organism-based, Hepacivirus hominis; settings: genotype 1a clinical isolate RO-24, 96 h
[7] = system: Hepatitis C virus; assay: Antiviral activity against Hepatitis C virus genotype 1b Con1 expressing NS5B assessed as inhibition of viral replication after 4 days by luciferase reporter gene assay; format: functional, organism-based, Hepacivirus hominis; settings: isolate Con1, 96 h
[8] = system: Hepatitis C virus; assay: Antiviral activity against Hepatitis C virus genotype 1a clinical isolate RO-38 expressing NS5B assessed as inhibition of viral replication after 4 days by luciferase reporter gene assay; format: functional, organism-based, Hepacivirus hominis; settings: genotype 1a clinical isolate RO-38, 96 h
[9] = AUC (0 to infinity) in Beagle dog at 3 mg/kg, po of compound as aqueous suspension; format: ADME, organism-based, Canis lupus familiaris; set-up: time infinity, dose 3 mg/kg, route oral; settings: plasma
[10] = system: Hepatitis C virus; assay: Antiviral activity against Hepatitis C virus genotype 1a H77 infected in human 2209-23 cells after 72 hrs by luciferase reporter gene assay; format: functional, organism-based, Hepacivirus hominis; settings: genotype 1a H77, 2209-23, 72 h
[11] = system: Hepatitis C virus; assay: Antiviral activity against Hepatitis C virus genotype 1a clinical isolate RO-35 expressing NS5B assessed as inhibition of viral replication after 4 days by luciferase reporter gene assay; format: functional, organism-based, Hepacivirus hominis; settings: genotype 1a clinical isolate RO-35, 96 h
[12] = Ratio of EC50 for Hepatitis C virus genotype 1a H77 to EC50 for Hepatitis C virus genotype 1b Con1; format: functional
[13] = Half life in Beagle dog at 1 mg/kg, iv; format: ADME, organism-based, Canis lupus familiaris; set-up: dose 1 mg/kg, route intravenous; settings: in vivo
Summary of the method: (§1)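 Single intravenous bolus via tail vein or jugular cannula of dual-cannulated animals, vehicle 2% dimethyl acetamide/20% PEG400/23.4% HPBCD. EDTA blood typically taken at 0.08, 0.25, 0.5, 1, 2, 4, 6, 8 and 24 h from the remaining cannulas. Plasma drug measured by LC/MS/MS following acetonitrile protein precipitation.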

[14] = Half life in Wistar/Han rat at 3 mg/kg, iv; format: ADME, organism-based; set-up: dose 3 mg/kg, route intravenous; settings: in vivo; summary of the method: as §1
[15] = system: Hepatitis C virus; assay: Antiviral activity against Hepatitis C virus genotype 1a clinical isolate RO-34 expressing NS5B assessed as inhibition of viral replication after 4 days by luciferase reporter gene assay; format: functional, organism-based, Hepacivirus hominis; settings: genotype 1a clinical isolate RO-34, 96 h
[16] = system: Hepatitis C virus; assay: Antiviral activity against Hepatitis C virus genotype 1b clinical isolate RO-3 expressing NS5B assessed as inhibition of viral replication after 4 days by luciferase reporter gene assay; format: functional, organism-based, Hepacivirus hominis; settings: genotype 1b clinical isolate RO-3, 96 h
[17] = Volume of distribution at steady state in Beagle dog at 1 mg/kg, iv; format: ADME, organism-based, Canis lupus familiaris; set-up: dose 1 mg/kg, route intravenous; settings: in vivo, read-out: Vdss; summary of the method: as §1
[18] = Cmax in Beagle dog at 3 mg/kg, po of compound as aqueous suspension; format: ADME, organism-based, Canis lupus familiaris; set-up: dose 3 mg/kg, route oral; settings: in vivo
[19] = Clearance in Wistar/Han rat at 3 mg/kg, iv; format: ADME, organism-based; set-up: dose 3 mg/kg, route intravenous; settings: in vivo; summary of the method: as §1
[20] = Clearance in Beagle dog at 1 mg/kg, iv; format: ADME, organism-based, Canis lupus familiaris; set-up: dose 1 mg/kg, route intravenous; settings: in vivo; summary of the method: as §1
[21] = system: Hepatitis C virus; assay: Antiviral activity against Hepatitis C virus genotype 1b clinical isolate RO-10 expressing NS5B assessed as inhibition of viral replication after 4 days by luciferase reporter gene assay; format: functional, organism-based, Hepacivirus hominis; settings: genotype 1b clinical isolate RO-10, 96 h
[22] = system: Hepatitis C virus; assay: Antiviral activity against Hepatitis C virus genotype 1a clinical isolate RO-41 expressing NS5B assessed as inhibition of viral replication after 4 days by luciferase reporter gene assay; format: functional, organism-based, Hepacivirus hominis; settings: genotype 1a clinical isolate RO-41, 96 h
[23] = system: Hepatitis C virus; assay: Antiviral activity against Hepatitis C virus genotype 1a clinical isolate RO-28 expressing NS5B assessed as inhibition of viral replication after 4 days by luciferase reporter gene assay; format: functional, organism-based, Hepacivirus hominis; settings: genotype 1a clinical isolate RO-28, 96 h
[24] = system: Hepatitis C virus; assay: Antiviral activity against Hepatitis C virus genotype 1b clinical isolate RO-4 expressing NS5B assessed as inhibition of viral replication after 4 days by luciferase reporter gene assay; format: functional, organism-based, Hepacivirus hominis; settings: genotype 1b clinical isolate RO-4, 96 h
[25] = Thermodynamic solubility of the compound; format: physicochemical; settings: read-out: Therm_solubility
[26] = Drug uptake in Wistar/Han rat at 30 mg/kg, po of compound as aqueous suspension measured at 8 hrs; format: ADME, organism-based; set-up: dose 30 mg/kg, route oral; settings: in vivo, read-out: Drug uptake
[27] = Oral bioavailability in Wistar/Han rat at 30 mg/kg of compound as aqueous suspension; format: ADME, organism-based; settings: in vivo
[28] = system: Hepatitis C virus; assay: Antiviral activity against Hepatitis C virus genotype 1a H77 expressing NS5B assessed as inhibition of viral replication after 4 days by luciferase reporter gene assay; format: functional, organism-based, Hepacivirus hominis; settings: genotype 1a H77, 96 h
[29] = system: Hepatitis C virus; assay: Antiviral activity against Hepatitis C virus genotype 1a clinical isolate RO-33 expressing NS5B assessed as inhibition of viral replication after 4 days by luciferase reporter gene assay; format: functional, organism-based, Hepacivirus hominis; settings: genotype 1a clinical isolate RO-33, 96 h
[30] = system: Hepatitis C virus; assay: Antiviral activity against Hepatitis C virus genotype 1a clinical isolate RO-18 expressing NS5B assessed as inhibition of viral replication after 4 days by luciferase reporter gene assay; format: functional, organism-based, Hepacivirus hominis; settings: genotype 1a clinical isolate RO-18, 96 h
[31] = Oral bioavailability in Beagle dog at 3 mg/kg of compound as aqueous suspension; format: ADME, organism-based, Canis lupus familiaris; settings: in vivo
[32] = AUC (0 to infinity) in Wistar/Han rat at 30 mg/kg, po of compound as aqueous suspension; format: ADME, organism-based; set-up: time infinity, dose 30 mg/kg, route oral; settings: plasma
[33] = system: Hepatitis C virus; assay: Antiviral activity against Hepatitis C virus genotype 1b Con1 infected in human 2209-23 cells after 72 hrs by luciferase reporter gene assay; format: functional, organism-based, Hepacivirus hominis; settings: isolate Con1, 2209-23, 72 h
Summary of the method: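 Stable GT-1b Con1 subgenomic replicon cell line expressing a renilla luciferase reporter, used as the readout of inhibition. EC50 from luciferase signal, n 2.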

[34] = system: Hepatitis C virus; assay: Antiviral activity against Hepatitis C virus genotype 1b clinical isolate RO-7 expressing NS5B assessed as inhibition of viral replication after 4 days by luciferase reporter gene assay; format: functional, organism-based, Hepacivirus hominis; settings: genotype 1b clinical isolate RO-7, 96 h
[35] = system: Hepatitis C virus; assay: Antiviral activity against Hepatitis C virus genotype 1b clinical isolate RO-9 expressing NS5B assessed as inhibition of viral replication after 4 days by luciferase reporter gene assay; format: functional, organism-based, Hepacivirus hominis; settings: genotype 1b clinical isolate RO-9, 96 h
[36] = system: Hepatitis C virus; assay: Antiviral activity against Hepatitis C virus genotype 1b clinical isolate RO-2 expressing NS5B assessed as inhibition of viral replication after 4 days by luciferase reporter gene assay; format: functional, organism-based, Hepacivirus hominis; settings: genotype 1b clinical isolate RO-2, 96 h
[37] = system: Hepatitis C virus; assay: Ratio of EC50 for Hepatitis C virus genotype 1b Con1 in presence of human serum to EC50 for Hepatitis C virus genotype 1b Con1; format: functional, Hepacivirus hominis, isolate Con1
[38] = Volume of distribution at steady state in Wistar/Han rat at 3 mg/kg, iv; format: ADME, organism-based; set-up: dose 3 mg/kg, route intravenous; settings: in vivo, read-out: Vdss; summary of the method: as §1
[39] = Drug uptake in Beagle dog at 3 mg/kg, po of compound as aqueous suspension measured at 8 hrs; format: ADME, organism-based, Canis lupus familiaris; set-up: dose 3 mg/kg, route oral; settings: in vivo, read-out: Drug uptake
[40] = system: Hepatitis C virus; assay: Antiviral activity against Hepatitis C virus genotype 1b clinical isolate RO-1 expressing NS5B assessed as inhibition of viral replication after 4 days by luciferase reporter gene assay; format: functional, organism-based, Hepacivirus hominis; settings: genotype 1b clinical isolate RO-1, 96 h

## COc1ccc(-c2cc(C(C)(C)C)c(OC)c3cc(N4CC[C@H](CNS(C)(=O)=O)C4)cnc23)c(=O)[nH]1
[1]
  EC50: 7.5 nM
  EC90: 44 nM
[2]
  Cmax: 3800 ng/mL
[3]
  EC50: 0.33 nM
[4]
  EC50: 10 nM
  EC90: 61 nM
[5]
  Ratio EC50: 0.6
[6]
  EC50: 2.5 nM
[7]
  EC50: 1.2 nM
[8]
  EC50: 9.5 nM
[9]
  AUC(0-inf): 4200 ng·h/mL
[10]
  EC50: 17 nM
[11]
  EC50: 0.5 nM
[12]
  Ratio EC50: 1.4
[13]
  half-life: 5.1 h
[14]
  half-life: 5.6 h
[15]
  EC50: 0.4 nM
[16]
  EC50: 6.1 nM
[17]
  Vd: 1.5 L/kg
[18]
  Cmax: 360 ng/mL
[19]
  clearance: 13.8 mL/min/kg
[20]
  clearance: 4.4 mL/min/kg
[21]
  EC50: 1.67 nM
[22]
  EC50: 0.27 nM
[23]
  EC50: 0.2 nM
[24]
  EC50: 0.8 nM
[25]
  solubility thermodynamic: 39 µg/mL (≈ 75.8 µM)
[26]
  concentration at 8 h: 1790 ng/mL
[27]
  bioavailability: 100%
[28]
  EC50: 0.65 nM
[29]
  EC50: 0.7 nM
[30]
  EC50: 0.5 nM
[31]
  bioavailability: 36%
[32]
  AUC(0-inf): 37000 ng·h/mL
[33]
  EC50: 12 nM
[34]
  EC50: 3.05 nM
[35]
  EC50: 3.5 nM
[36]
  EC50: 4 nM
[37]
  Ratio EC50: 0.6
[38]
  Vd: 2.3 L/kg
[39]
  concentration at 8 h: 210 ng/mL
[40]
  EC50: 0.3 nM
